Shown are actives, neighbours in structure and some others; about 4% of the full set was active somewhere.
SIRT5 block = inhibitors of human sirtuin-5 desuccinylase; Purified SirT5, succinyl-peptide AMC, trypsin-coupled fluorescence; inhibition, % at 15 µM; 1.1% of 330,000 active; AID 652115; in the data active means inhibition above about 15%
Target sequence (Q9NXA8 whole entry, looked up): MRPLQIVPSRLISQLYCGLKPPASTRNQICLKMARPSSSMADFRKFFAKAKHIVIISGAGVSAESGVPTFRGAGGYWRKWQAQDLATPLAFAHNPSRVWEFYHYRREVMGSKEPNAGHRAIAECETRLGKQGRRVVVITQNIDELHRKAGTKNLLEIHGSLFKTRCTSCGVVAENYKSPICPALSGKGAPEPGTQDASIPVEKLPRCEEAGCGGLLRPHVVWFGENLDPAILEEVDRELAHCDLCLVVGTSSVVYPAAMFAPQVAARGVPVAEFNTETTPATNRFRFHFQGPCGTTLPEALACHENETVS
Statin myotox sup = suppression of simvastatin myotoxicity | C2C12 myotubes + simvastatin, ATP luminescence, 48 h; scaled: DMSO 0, geranylgeraniol control 100 | rescue of ATP level, % at 7.49 µM | 0.78% of 330,000 active;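 active means mean ATP rescue above about 67%, or every replicate alone reaching that limit, limit read from the data, passing the limit was not always enough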;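 further: myotubes were challenged with 10 µM simvastatin during compound exposure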
FN deposition inh = fibronectin deposition inhibition | AH1F fibroblasts, Alexa488-fibronectin deposition fluorescence, overnight | inhibition, % at 12.6 µM | 0.086% of 350,000 active | AID 743247;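 active means mean inhibition across replicates of 30% or more, regardless of how many single replicates reach that level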;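 further: positive control wells lacked labelled fibronectin entirely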
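Test system: AH1F fibroblast monolayer depositing Alexa488-labelled fibronectin into matrix. Input: 10000 cells per well. Technique: fluorescence, ex 485 nm, em 525 nm. Buffer or medium: DMEM plus 2% serum, read in PBS. Timing: 1 h cell adhesion before compound, then overnight fibronectin incubation. Compound: single dose, pinned. Read-out basis: inhibition from reduced deposited-fibronectin fluorescence.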
FGF22 binding = binders of recombinant human FGF22 by thermal shift; Q9HCT0; activity (Tm shift, normalised), % at 9.99 µM; SYPRO orange fluorescence; percent of sucrose octasulfate shift, DMSO zero; 1.5% of 340,000 active;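 active means mean Tm shift, scaled 0 neutral to 100 positive control, at about 1.3% or above, every replicate too, limit read from the data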
Target sequence (Q9HCT0 whole entry, looked up): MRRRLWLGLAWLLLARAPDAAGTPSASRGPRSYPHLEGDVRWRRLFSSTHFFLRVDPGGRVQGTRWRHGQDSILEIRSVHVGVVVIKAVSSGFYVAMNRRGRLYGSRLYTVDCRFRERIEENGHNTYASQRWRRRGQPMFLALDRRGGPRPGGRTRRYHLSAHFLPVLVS
rRNA inh HTS = inhibitors of bacterial rRNA selective over humanized ribosomes; GFP signal change (wild-type ribosome), % (concentration not given with the values); AID 720706; E. coli WT GFP vs humanized-ribosome RFP mutants, fluorescence, 24 h; hits give low values; DMSO median 0, no signal -100; 1.6% of 350,000 active;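 active means significant combined selectivity score with lowered wild-type GFP, culture density cut under 30%, mutant RFP and density less affected; inactive means any of these conditions unmet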
E-selectin induc = E-selectin induction on HUVECs. P16581. HUVEC E-selectin immunofluorescence imaging; normalized: neutral wells 0, TNF-alpha wells 100. activation, % at 7.58 µM. 0.37% of 260,000 active. AID 686992;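 active means mean E-selectin-positive cell signal at least 10% of the positive control, reached in at least 60% of replicates, without over 20% cell loss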
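System: HUVEC / Compound: single concentration / Signal: immunofluorescence imaging / Read-out: percent E-selectin-positive cells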
Starred values were filed as active, the others as inactive; ? = inconclusive; · = no result shown; ! = not active in a repeat.

SMILES	SIRT5 block	Statin myotox sup	FN deposition inh	FGF22 binding	rRNA inh HTS	E-selectin induc
COc1ccc(NC(=O)Nc2ccc3c(c2)C(=O)N([C@H](C)CO)C[C@H](C)[C@H](CN(C)Cc2ccc(-c4ccccc4)cc2)O3)cc1	13	-57	·	0	-4	-1
COc1ccc(CN(C)C[C@H]2Oc3ccc(NC(=O)CCC(F)(F)F)cc3CC(=O)N([C@@H](C)CO)C[C@H]2C)cc1	5	2	·	0	0	0
COc1ccc(C(=O)C2CCCN(C(=O)c3ccccc3C(C)=O)C2)cc1F (configuration not stated)	-5	·	-3	0	-3	0
COCCNC(=O)c1onc(CSc2cc(C)ccc2C)c1C(=O)O	·	2	-14	-1	1	0
C[C@@H]1CN([C@H](C)CO)C(=O)c2cccc(NS(C)(=O)=O)c2O[C@H]1CN(C)Cc1ccncc1	-5	34	·	·	2	125*
C[C@@H]1CN([C@@H](C)CO)C(=O)c2cc(N(C)C)ccc2O[C@@H]1CN(C)S(=O)(=O)c1cn(C)cn1	4	-37	6	0	-1	-10
Cc1noc(C)c1S(=O)(=O)Nc1ccc2c(c1)CC(=O)N([C@H](C)CO)C[C@H](C)[C@@H](CN(C)Cc1ccc(C(=O)O)cc1)O2	25*	·	·	0	2	-5
Oc1ccc(/C=N/Nc2cc(N3CCOCC3)nc(N3CCOCC3)n2)cc1O	5	·	12	0	-25*	0
Cc1ccc(-c2cccc(CN3CCN(C(C)C)C(CCO)C3)c2)o1 (configuration not stated)	-1	·	2	43*	8	0
COc1ccc(S(=O)(=O)Nc2ccc3c(c2)CC(=O)N([C@H](C)CO)C[C@@H](C)[C@@H](CN(C)Cc2ccc(C(F)(F)F)cc2)O3)cc1	22*	?	-13	0	0	0
C/C=C/c1ccc([C@@H]2[C@H](CO)N(C(=O)c3cnccn3)C23CN(C(=O)C2CC2)C3)cc1	-3	·	-6	·	-1	0
CC(/C=C1\SC(=S)N(NC(=O)c2ccncc2)C1=O)=C\c1ccccc1	·	-8	3	0	-32*	0
COc1ccc(C(=O)N2CC=C(c3ccccc3)CC2)cc1S(=O)(=O)N1CCOCC1	·	82*	·	·	·	·
COc1ccc(C(=O)NCC(=O)NCC2COc3ccccc3O2)cc1 (configuration not stated)	·	-6	-7	·	·	·
CCN=C1SCC(=O)N1c1ccc(OC)cc1	·	-3	4	·	·	1
CC(C)c1ccc(/C=C/C(=O)N2CCCCCC2)cc1	-2	·	-2	1	-26*	0
O=C(Nc1cccc(C(=O)O)c1)/C(=C\C=C\c1ccccc1)NC(=O)c1ccccc1	·	·	0	1	-19*	·
C[C@@H]1CCCCO[C@@H](CN(C)Cc2ccc(Cl)c(Cl)c2)[C@@H](C)CN([C@@H](C)CO)C(=O)c2cc(NC(=O)NC3CCCCC3)ccc2O1	16*	?	·	-1	3	0
CCOc1ccc(/C=N/NC(=S)NC2CC3CCC2C3)cc1 (configuration not stated)	-2	·	-4	0	-17*	2
CC1CCc2c(sc3ncn(Cc4ccc(C(=O)O)cc4)c(=O)c23)C1 (configuration not stated)	-4	4	1	43*	-20	0
COc1ccc(CCC2(C)NC(=O)N(C(C)C(=O)N3c4ccccc4CC3C)C2=O)cc1 (configuration not stated)	-1	3	-6	0	-18*	·
O=C(C[C@H]1C=C[C@H](NC(=O)CCN2CCCCC2)[C@H](CO)O1)Nc1ccc(-c2ccccc2)cc1	-3	-20	1	0	2	0
Fc1ccc2c(c1)/C(=N/Nc1ccccn1)CCS2	0	·	8	0	-22*	0
CC1=NN(c2ccccc2)C(=O)C1N=Nc1ccccc1 (configuration not stated)	1	·	0	0	-1	60*
CC(C)(C)CC(C)(C)Nc1c(-c2ccc(O)cc2)nc2cnccn12	-5	45	6	·	-25*	·
SMILES	SIRT5 block	Statin myotox sup	FN deposition inh	FGF22 binding	rRNA inh HTS	E-selectin induc
CC(C)C#Cc1ccc([C@@H]2[C@@H](CO)N3C(=O)CN(C(=O)c4ccc5c(c4)OCO5)C[C@H]23)cc1	20*	·	3	·	4	0
CCn1c(=O)c(C(=O)CN2CCN(S(=O)(=O)c3ccccc3)CC2)c(N)n(Cc2ccccc2)c1=O	-4	·	9	0	-22	4
CN(CC(=O)Nc1ccc(F)cc1)C(=O)Cn1c(=O)oc2ccccc21	-5	-2	-16	0	4	·
COCC(=O)N1CC2(C1)CN(Cc1cccc(Cl)c1)[C@@H](CO)c1[nH]c3cc(OC)ccc3c12	4	·	·	0	-6	0
NC(=O)CCN1CCC(c2nc3ccccc3s2)CC1	24*	5	-1	0	4	0
COc1ccc(N2CCN(c3nc4c(c(=O)n(C)c(=O)n4C)n3Cc3ccccc3)CC2)cc1	·	16	·	·	·	·
CCNc1nc(NCC)nc(N(C#N)CCOc2ccccc2)n1	0	·	·	0	3	·
C/C(=N\NC(N)=S)c1ccc2c(c1)OCCO2	0	·	4	0	7	15
COc1ccc(-c2ccc([C@@H]3[C@@H](CO)N4C(=O)CN(C(=O)C5CCOCC5)C[C@@H]34)cc2)cc1	1	·	·	·	0	0
C[C@H]1CN([C@@H](C)CO)C(=O)c2cc(C#CCC3CCCC3)cnc2O[C@H]1CN(C)Cc1ccccn1	3	7	4	-1	-21	1
CO[C@H]1CC[C@@H]2CCOc3c(C#N)cccc3C(=O)N(C)C[C@H](C)C(=O)N(C)C[C@@H]1O2	20*	-3	-15	0	7	0
C[C@@H]1CCCCO[C@H](CN(C)S(=O)(=O)c2cn(C)cn2)[C@@H](C)CN([C@H](C)CO)C(=O)c2cc(NS(=O)(=O)c3ccc(F)cc3)ccc2O1	2	-14	2	0	1	0
O=C(OCC(=O)c1ccc(Cl)cc1Cl)c1ccc2c(c1)C(=O)N(c1cccc3ncccc13)C2=O	·	-10	-4	·	·	-1
CNS(=O)(=O)c1cc(NC(=O)c2cnc(SC)n2-c2ccccc2)ccc1C	0	9	5	0	-21*	0
COc1ccc(-c2csc(NC(=O)c3cccs3)c2C(=O)O)cc1OC	0	·	-4	0	-34*	0
Cc1ccc(Cl)cc1NC(=O)CSc1sc2c(O)cc(=O)[nH]c2c1C#N	4	8	-2	·	7	0
O=C(O)CN1CCc2ccccc2C1	-3	0	·	43*	8	·
CCOC(=O)Cc1csc(N/N=C/c2cccc([N+](=O)[O-])c2)n1	-2	-29	-4	0	5	·
Cc1ccc2nc(SCC(=O)c3ccc4c(c3)OCO4)[nH]c2c1	·	-7	·	·	-23*	·

Bioassay records as filed in PubChem.
